Tested on: MS2 coat protein
Test: apparent Kd, MS2 coat protein; higher = weaker binding; RNA-MaP array; FMN 200 µM where present
Procedure, shortened: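 Green signal was scaled to red-channel RNA signal and control-cluster median Fmax, and the apparent Kd was taken as the median of filtered per-cluster binding-curve fits. The binding series used SNAP-549-labelled MS2 coat protein from 0.7 or 1.5 nM, doubling to 3 µM, on designs transcribed by stalled E. coli RNA polymerase on Illumina sequencing-chip clusters. Each series ran without and then with constant ligand in 100 mM Tris-HCl pH 7.5, 80 mM KCl, 4 mM MgCl2, BSA, DTT, yeast tRNA and Tween-20.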

[1] = designed as: ON switch for flavin mononucleotide, no ligand
[2] = ligand present: flavin mononucleotide, designed as: ON switch for flavin mononucleotide
[3] = designed as: OFF switch for flavin mononucleotide, no ligand
[4] = ligand present: flavin mononucleotide, designed as: OFF switch for flavin mononucleotide

Row | Sequence | apparent Kd [1] [nM] | apparent Kd [2] [nM] | apparent Kd [3] [nM] | apparent Kd [4] [nM]
1 | UGCGUACAAGCGGACAUGAGGAUCACCCAUGUAUUGUUAUGCGAGGAUAUCGGGAAGCAGGAUUCCGAGAAGGUGCGGUGAGCC | 19.2 | 17.7 |  | 
2 | UGCUACAUGAGGAUCACCCAUGUAAUGUGGGAAUCGUUAGGACAGGAUAUGAUUGUAUUGUUUUUUCAGAAGGGUCAUUACUUU |  |  | 302 | 303
3 | UGCUACAUGAGGAUCACCCAUGUAAUGUGGGAUUCGUUAGGACAGGAUAUGAUUGUAUAGUUUUUUCAGAAGGGUCAUUACUUU |  |  | 69.2 | 135
4 | UGCUACGUUUCGUAGCAGUGUCAUCGAGAAGGCCCUGACAUGAGGAUCACCCAUGUUGUUACAUGGGAGGAUAUCGAUGAUACG | 12 | 4.9 |  | 
5 | UGCUAGAACCUAGGAUAUCCUGGGUUGGUGGUGCUUGAUGACCGGACAUGAGGAUCACCCAUGUAGGAGAAGGAGGUUGUUAAG |  |  | 60.6 | 112
6 | UGCUGACGAGGAUAUACAUGAGGAUCACCCAUGUUGGUUCAGCGACUUCGGUCGCAAUGUAGAAGGCGUCAGCU |  |  | 410 | 277
7 | UGCUGGGAAUCAGGAUAUACGUGGUAUCCUGAGCACAUGAGGAUCACCCAUGUAGAAGGGAUUCCGCGGUGAGAUUCCGAAACA |  |  | 4.97 | 5.45
8 | UGCUGUGUCAGAGGAUAUACACCUAUAAUCCAUUGCAAAUAGCGAUGGACAUGAGGAUCACCCAUGUAGAAGGCUGUCACAGCA |  |  | 214 | 647
9 | UGCUUCGUGUAAGGAUAUGCUGCCGUUUCGGCUGCAGAAGGUACUAUAAUACAUGAGGAUCACCCAUGUCUCUCGCUUUGCGGG | 55.9 | 26.6 |  | 
10 | UGGACGGGAGGAUAUACAUGAGGAUCACCCAUGUAAAAUUGUAUAAUAUAUAGUUCGUGUAGAAGGUUUGUUUU |  |  | 49.6 | 44.7
11 | UGGACUGGGCAGAAGGGACAUGAGGAUCACCCAUGUCUUGGGCUACUUCAGUCAGGAUAUGCCCGUUGAAUAUCCGUGCAUCAA |  |  | 10.2 | 52.6
12 | UGGAUCAUGGGAGGAUAUCCUCAAGAGACAUGAGGAUCACCCAUGUAUUAUAAGCCGAAAGGCAUGGAGAAGGCCCAUGAUCCU | 50.3 | 19 |  | 
13 | UGGAUGUAGGAGAAGGAGGACUUCAUGAGGAUCACCCAUGUGUUAGGACUUAGGAUAUUUGACAACAUGAGGAUCACCCAUGUG | 60 | 52.7 |  | 
14 | UGGCCAAGAGGAUAUACAUGAGGAUCACCCAUGUCCAUCCUGAUGGAUAGGGCCGAGUGUAGAAGGCUUGGUCC |  |  | 32.6 | 18
15 | UGGGUAAAUGUAGGAUAUUUAUAUUAAUAGUAUGGAGAAGGACAUGAGGAUCACCCAUGUACAGGGAGUUACCCAUUUCCUCUC |  |  | 670 | 662
16 | UGGUAACAUGAGGAUCACCCAUGUCAAGAGAAUCAAGGAUAUGGUAAGUAAUAAGAGAAUCUAGAAGGUGAAGUUG | 96.2 | 69.1 |  | 
17 | UGGUAACAUGAGGAUCACCCAUGUCAGGAUAUCAGUAAGAAUAGAUUAGAGUAGAAGAUGAGAAGGGACUAUAU |  |  | 31.9 | 29.5
18 | UGGUACAACGGAGGAUAUCAUGUAGAUACAUGAGGAUCACCCAUGUCGAUGGAGACAUCGGAGAUUGAGAAGGCCGUUGUACCU | 692 | 30.1 |  | 
19 | UGGUACAUGGGAGGAUAUCAUGUAUUCACAUGAGGAUCACCCAUGUCGAUGGAGACAUCGGAGAUUGAGAAGGCCCAUGUACCU | 1270 | 46.9 |  | 
20 | UGGUACAUGGGAGGAUAUCGUGUAGACACAUGAGGAUCACCCAUGUCGAUGGAGACAUCGGAGAUCGAGAAGGCCCAUGUACCU | 84.6 | 8.81 |  | 
21 | UGGUACAUGGGAGGAUAUGGAGUGAAGACAUGAGGAUCACCCAUGUUAUAAAUGCCGAGAGGCAACUAGAAGGCCCAUGUACCU | 77.7 | 14.3 |  | 
22 | UGGUACAUGGGAGGAUAUGGGACAUGAGGAUCACCCAUGUGAAAAUUAAAUAUGCCGAUAGGCAACUAGAAGGCCCAUGUACCU | 33.1 | 15.4 |  | 
23 | UGGUACAUGGGAGGAUAUGGGUUGAUAACAUGAGGAUCACCCAUGUUAAAUAUCGCGAGAGCGAACUAGAAGGCCCAUGUACCU | 715 | 45.1 |  | 
24 | UGGUACUAGAGAGGAUAUGGGAAGAUACAUGAGGAUCACCCAUGUUUAAGAAUGCCGAGAGGCAACUAGAAGGCCCUAGUACCU | 490 | 31.5 |  | 
25 | UGGUACUAGGGAGGAUAUGGGAAGAUACAUGAGGAUCACCCAUGUUUAAGAAUACCGAGAGGCAACUAGAAGGCCCUAGUACCU | 192 | 13.3 |  | 
26 | UGGUACUAGGGAGGAUAUGGGAAGAUACAUGAGGAUCACCCAUGUUUAAGAAUGCCGAGAGGCAACCAGAAGGCCCUAGUACCU | 8.27 | 5.57 |  | 
27 | UGGUACUAGGGAGGAUAUGGGAAGAUACAUGAGGAUCACCCAUGUUUAAGAAUGCCGAGAGGCAACUAGAAGGCCCUAAUACCU | 400 | 19.1 |  | 

Row | Sequence | apparent Kd [1] [nM] | apparent Kd [2] [nM] | apparent Kd [3] [nM] | apparent Kd [4] [nM]
28 | UGGUACUAGGGAGGAUAUGGGAAGAUACAUGAGGAUCACCCAUGUUUAAGAAUGCCGAGAGGCAACUAGAAGGCCCUAGUACAU | 537 | 18.7 |  | 
29 | UGGUACUAGGGAGGAUAUGGGAAGAUACAUGAGGAUCACCCAUGUUUGAGAAUGCCGAGAGGCAACUAGAAGGCCCUAGUACCU | 430 | 18.1 |  | 
30 | UGGUACUAGGGAGGAUAUGGGCAGAUACAUGAGGAUCACCCAUGUUUAAGAAUGCCGAGAGGCAACUAGAAGGCCCUAGUACCU | 553 | 25.5 |  | 
31 | UGGUCAUGAUCAGGAUAUUAACAUGGGCUACAUUAAGAAGGGAUAGUGAGAUACGAACAUGAGGAUCACCCAUGUUGUGUUGUU | 26.8 | 21.2 |  | 
32 | UGGUCAUGAUCAGGAUAUUAACAUGGGCUACAUUAAGAAGGGAUAGUGAGAUACGAACUACAUGAGGAUCACCCAUGUGUUGUU | 68.7 | 55.4 |  | 
33 | UGGUCAUGAUCAGGAUAUUAACAUGGGCUACAUUAAGAAGGGAUAGUGAGAUACGAACUGAACAUGAGGAUCACCCAUGUUGUU | 240 | 104 |  | 
34 | UGGUUGGGAGGAUAUCCAAUAUAUGACAUGAGGAUCACCCAUGUUUCCACUCGUACCUCCGGAGAAGGCCCUUCCU |  |  | 22.8 | 21.6
35 | UGGUUGUGUGUCAGGAUAUGGUCUGGUGUUUCGGGCUAGAAGGGACAUGAGGAUCACCCAUGUGGCUGGCGGGU |  |  | 262 | 439
36 | UGUACUCAAAGAGUACCAAUACGAACAUGAGGAUCACCCAUGUAGGAUAUGCUACUCAAAGAGUAGCAGAAGGACAUGUGCCUA |  |  | 19 | 76.3
37 | UGUAUGGACAGAGGAUAUGCCGAUAGGAUCUACUAUCGAAGAAUCCUCACAUGAGGAUCACCCAUGUAGAAGGCUGUUCAUACU |  |  | 8.2 | 34.1
38 | UGUAUGGACAGAGGAUAUGCCGGUAGGAUCUACUAUCGAAGAAUCCUCACAUGAGGAUCACCCAUGUAGAAGGCUGUCCAUACU |  |  | 9.36 | 42.8
39 | UGUAUGUAGGAGAAGGAGGACUUCAUGAGGAUCACCCAUGUGUUAGGACUUAGGAUAUCUGACGACAUGAGGAUCACCCAUGUG | 537 | 355 |  | 
40 | UGUAUUAAUGGAGGAUAUCGAUAUCAAACAUGAGGAUCACCCAUGUUGAGGAUCACCCAUGUCCAUGAGAAGGCUGGCGUACUU | 30.4 | 29.2 |  | 
41 | UGUCAGAGCAGAGGAUAUUACAUGAGGAUCACCCAUGUAUGAACCAAUAGCUGGAAACAGCAAUGUAAGAAGGCUGCUCCGACA |  |  | 11.9 | 130
42 | UGUCCAUAGCAGAAGGACAUGAAUAACCAUGAAAACAUGAGGAUCACCCAUGUAGGAUAUGCUAUGGACUAAGAGCGAAAGCUC |  |  | 15 | 175
43 | UGUCCAUAGCAGAAGGACAUGAGGAUCACCCAUGUAAUAAAACAUCCAAAUGUAGGAUAUGCUAUGGACUAAGAGCGAAAGCUC |  |  | 28.9 | 606
44 | UGUCCAUAGCAGAAGGACAUGUAUAACCAUGAAAACAUGAGGAUCACCCAUGUAGGAUAUGCUAUGGACUAAGAGCGAAAGCUC |  |  | 8.57 | 68.8
45 | UGUCGGAGCAGAGGAUAUACAUGAGGAUCACCCAUGUAAAUGGAAGAAGCCUGGAAACAGGCAAUGUAGAAGGCUGCUCCGACA |  |  | 132 | 970
46 | UGUCGGAGCAGAGGAUAUACAUGAGGAUCACCCAUGUAAUAAAGUGAAGCCUGGACACAGGCAAUGUAGAAGGCUGCUCCGACA |  |  | 12.7 | 87.9
47 | UGUCGGAGCAGAGGAUAUUACAUGAGGAUCACCCAUGUAUGAACCAAUAGCUGGAAACAGCAAUGUAAGAAGGCAGCUCCGACA |  |  | 5.11 | 8.82
48 | UGUCGGAGCAGAGGAUAUUACAUGAGGAUCACCCAUGUAUGAACCAAUAGCUGGAAACAGCACUGUAAGAAGGCUGCUCCGACA |  |  | 8.67 | 96.2
49 | UGUCGGAGCAGAGGAUAUUACAUGAGGAUCACCCAUGUAUGAACCAAUAGCUGGAAUCAGCAAUGUAAGAAGGCUGCUCCGACA |  |  | 17.5 | 167
50 | UGUCGGAGCAGAGGAUAUUACAUGAGGAUCACCCAUGUAUGAACCAAUAGCUGGAGACAGCAAUGUAAGAAGGCUGCUCCGACA |  |  | 12.2 | 171
51 | UGUCGGAGCAGAGGAUAUUACAUGAGGAUCACCCAUGUAUGAACCCAUAGCUGGAAACAGCAAUGUAAGAAGGCUGCUCCGACA |  |  | 8.97 | 82.4
52 | UGUCGGAGCAGAGGAUAUUACAUGAGGAUCACCCAUGUAUUAACCAAUAGCUGGAAACAGCAAUGUAAGAAGGCUGCUCCGACA |  |  | 5.11 | 7.87
53 | UGUGCGUAUGUGAGGAUAUGCUGGUCCUUGGAUCGGCAGAAGGCACAUGAGGAUCACCCAUGUGGUGUCGUUCA |  |  | 264 | 27.2
54 | UGUGUGUGACAGGAUAUGCAGGUUAUGAGACGGGUAGAAGGGUCUACAUGAGGAUCACCCAUGUGGCCGGUUGG |  |  | 18 | 16.9

— the EternaBench riboswitch data
